In brackets after ≈: the same amount, converted by molar mass.
Assays:
Type in all cases: functional
Enterobacter cloacae [1] = test: Antimicrobial activity against aac(6')-Ib-cr-negative Enterobacter cloacae FJ61 harboring GyrA S83I, GyrA D87A, ParC S80I mutant, wild-type GyrB and qnrS genes by agar dilution method in presence of clavulanic acid
In short: (§1)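 MICs measured by CLSI agar dilution (M7-A7) and interpreted against CLSI M100-S17 breakpoints. Strains were clinical Enterobacteriaceae isolates or the azide-resistant E. coli J53 recipient.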

Enterobacter cloacae [2] = test: Antimicrobial activity against aac(6')-Ib-cr-negative Enterobacter cloacae WH42 harboring wild-type GyrA, ParC, GyrB and qnrA genes by agar dilution method in presence of clavulanic acid
In short: (§2)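 MICs were determined by the CLSI agar dilution method (M7-A7) and interpreted against CLSI M100-S17 breakpoints.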

Citrobacter freundii [3] = test: Antimicrobial activity against aac(6')-Ib-cr-positive Citrobacter freundii JN1T by agar dilution method in presence of clavulanic acid
In short: (§3)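 Transconjugants came from conjugation of qnr and/or aac(6')-Ib-cr-carrying donors with azide-resistant E. coli J53. […] MICs were determined by CLSI agar dilution (M7-A7) and interpreted by M100-S17.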

Klebsiella pneumoniae [4] = test: Antimicrobial activity against aac(6')-Ib-cr-positive Klebsiella pneumoniae SY26 harboring GyrA S83I, ParC S80I mutant, wild-type GyrB and qnrB genes by agar dilution method in presence of clavulanic acid; in short: as §1
Klebsiella pneumoniae [5] = test: Antimicrobial activity against aac(6')-Ib-cr-positive Klebsiella pneumoniae JN41T harboring qnrB gene by agar dilution method
In short: (§4)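 Transconjugants were made by conjugating a qnr/aac(6')-Ib-cr donor with azide-resistant E. coli J53. Selection used Trypticase soy agar with sodium azide 150 µg/ml and sulfamethoxazole 180 µg/ml. […] MICs were read by CLSI agar dilution (M7-A7) and interpreted per M100-S17.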

Enterobacter cloacae [6] = test: Antimicrobial activity against aac(6')-Ib-cr-positive Enterobacter cloacae FJ63 harboring GyrA S83I, GyrA D87A, ParC S80I mutant, wild-type GyrB and qnrS genes by agar dilution method
Enterobacter cloacae [7] = test: Antimicrobial activity against aac(6')-Ib-cr-negative Enterobacter cloacae GZ47T harboring qnrB gene by agar dilution method
Enterobacter cloacae [8] = test: Antimicrobial activity against aac(6')-Ib-cr-positive Enterobacter cloacae FJ63T harboring qnrS gene by agar dilution method
Citrobacter freundii [9] = test: Antimicrobial activity against aac(6')-Ib-cr-positive Citrobacter freundii JN1T by agar dilution method; in short: as §2
Citrobacter freundii [10] = test: Antimicrobial activity against aac(6')-Ib-cr-negative Citrobacter freundii JN64 harboring GyrA T83I, wild-type ParC, GyrB and qnrA genes by agar dilution method; in short: as §2
Citrobacter freundii [11] = test: Antimicrobial activity against aac(6')-Ib-cr-positive Citrobacter freundii TJ15T harboring wild-type GyrA, ParC, GyrB genes by agar dilution method; in short: as §2
Enterobacter cloacae [12] = test: Antimicrobial activity against aac(6')-Ib-cr-negative Enterobacter cloacae GZ47 harboring qnrB and qnrS genes by agar dilution method in presence of clavulanic acid; in short: as §1
Enterobacter cloacae [13] = test: Antimicrobial activity against aac(6')-Ib-cr-negative Enterobacter cloacae WH42T harboring qnrA gene by agar dilution method in presence of clavulanic acid; in short: as §3
Citrobacter freundii [14] = test: Antimicrobial activity against aac(6')-Ib-cr-positive Citrobacter freundii PU55 harboring GyrA T83I, ParC S80I mutant, wild-type GyrB, qnrA genes by agar dilution method; in short: as §2
Klebsiella pneumoniae [15] = test: Antimicrobial activity against aac(6')-Ib-cr-negative Klebsiella pneumoniae SY22T harboring qnrS gene by agar dilution method; in short: as §2
Enterobacter cloacae [16] = test: Antimicrobial activity against aac(6')-Ib-cr-negative Enterobacter cloacae FJ67 harboring […] and qnrS genes by agar dilution method
Enterobacter cloacae [17] = test: Antimicrobial activity against aac(6')-Ib-cr-negative Enterobacter cloacae WH42T harboring qnrA gene by agar dilution method
Klebsiella pneumoniae [18] = test: Antimicrobial activity against aac(6')-Ib-cr-positive Klebsiella pneumoniae JN132 harboring GyrA S83I, ParC S80I mutant, wild-type GyrB and qnrB genes by agar dilution method in presence of clavulanic acid; in short: as §1
Escherichia coli [19] = test: Antimicrobial activity against aac(6')-Ib-cr-negative Escherichia coli PU12T harboring wild-type GyrA, GyrB, ParC and qnrS genes by agar dilution method; in short: as §2
Enterobacter cloacae [20] = test: Antimicrobial activity against aac(6')-Ib-cr-positive Enterobacter cloacae FJ63 harboring GyrA S83I, GyrA D87A, ParC S80I mutant, wild-type GyrB and qnrS genes by agar dilution method in presence of clavulanic acid; in short: as §2
Citrobacter freundii [21] = test: Antimicrobial activity against aac(6')-Ib-cr-positive Citrobacter freundii JS33T harboring qnrA gene by agar dilution method; in short: as §2
Klebsiella pneumoniae [22] = test: Antimicrobial activity against aac(6')-Ib-cr-positive Klebsiella pneumoniae GZ40T harboring qnrB gene by agar dilution method in presence of clavulanic acid; in short: as §3
Citrobacter freundii [23] = test: Antimicrobial activity against aac(6')-Ib-cr-positive Citrobacter freundii TJ15 harboring GyrA T83I, ParC S80I mutant, wild-type GyrB, qnrB genes by agar dilution method; in short: as §2
Klebsiella pneumoniae [24] = test: Antimicrobial activity against aac(6')-Ib-cr-positive Klebsiella pneumoniae SY26 harboring GyrA S83I, ParC S80I mutant, wild-type GyrB and qnrB genes by agar dilution method in presence of Tazobactam; in short: as §1
Klebsiella pneumoniae [25] = test: Antimicrobial activity against aac(6')-Ib-cr-positive Klebsiella pneumoniae JN41T harboring qnrB gene by agar dilution method in presence of Tazobactam; in short: as §4
Citrobacter freundii [26] = test: Antimicrobial activity against aac(6')-Ib-cr-positive Citrobacter freundii PU55 harboring GyrA T83I, ParC S80I mutant, wild-type GyrB, qnrA genes by agar dilution method in presence of Tazobactam
In short: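 MICs were determined by CLSI agar dilution (M7-A7) and interpreted by CLSI M100-S17 breakpoints. The curator's line names the β-lactamase inhibitor added.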

Enterobacter cloacae [27] = test: Antimicrobial activity against aac(6')-Ib-cr-negative Enterobacter cloacae WH42 harboring wild-type GyrA, ParC, GyrB and qnrA genes by agar dilution method in presence of Tazobactam; in short: as §1
Escherichia coli [28] = test: Antimicrobial activity against aac(6')-Ib-cr-positive Escherichia coli FJ3T harboring wild-type GyrA, ParC, GyrB and qnrB genes by agar dilution method in presence of Tazobactam
In short: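 Transconjugants came from conjugation of qnr and/or aac(6')-Ib-cr donors into azide-resistant E. coli J53. […] MICs were measured by CLSI agar dilution (M7-A7) and interpreted per M100-S17.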

Enterobacter cloacae [29] = test: Antimicrobial activity against aac(6')-Ib-cr-negative Enterobacter cloacae GZ47T harboring qnrB gene by agar dilution method in presence of Tazobactam; in short: as §2
Klebsiella pneumoniae [30] = test: Antimicrobial activity against aac(6')-Ib-cr-positive Klebsiella pneumoniae SY26T harboring wild-type GyrA, ParC, GyrB and qnrB genes by agar dilution method in presence of Tazobactam; in short: as §4
Klebsiella pneumoniae [31] = test: Antimicrobial activity against aac(6')-Ib-cr-positive Klebsiella pneumoniae WH99T harboring qnrB gene by agar dilution method in presence of Tazobactam; in short: as §4
Enterobacter cloacae [32] = test: Antimicrobial activity against aac(6')-Ib-cr-negative Enterobacter cloacae FJ61T harboring qnrS gene by agar dilution method in presence of Tazobactam; in short: as §2

Q: With CO/N=C(\C(=O)N[C@@H]1C(=O)N2C(C(=O)O)=C(COC(C)=O)CS[C@H]12)c1csc(N)n1 [CEFOTAXIME] as the molecule, how does the MIC (Enterobacter cloacae [1]) read?
A: The MIC was 8 µg/mL.

Q: What about the MIC (Enterobacter cloacae [2]) of the same molecule?
A: Its MIC is 256 µg/mL.

Q: And the MIC (Citrobacter freundii [3])?
A: Its MIC is 0.032 µg/mL.

Q: What about the MIC (Klebsiella pneumoniae [4]) of the same molecule?
A: The MIC was 8 µg/mL.

Q: And the MIC (Klebsiella pneumoniae [5])?
A: Its MIC is 16 µg/mL (≈ 35.1 µM).

Q: What about the MIC (Enterobacter cloacae [6]) of the same molecule?
A: Its MIC is > 256 µg/mL.

Q: And the MIC (Enterobacter cloacae [7])?
A: Its MIC is 0.25 µg/mL (≈ 0.549 µM).

Q: What about the MIC (Enterobacter cloacae [8]) of the same molecule?
A: Its MIC is 32 µg/mL (≈ 70.3 µM).

Q: And the MIC (Citrobacter freundii [9])?
A: The MIC was 8 µg/mL (≈ 17.6 µM).

Q: And the MIC (Citrobacter freundii [10])?
A: Its MIC is 256 µg/mL (≈ 562 µM).

Q: And the MIC (Citrobacter freundii [11])?
A: The MIC was 0.125 µg/mL (≈ 0.274 µM).

Q: What about the MIC (Enterobacter cloacae [12]) of the same molecule?
A: Its MIC is 8 µg/mL.

Q: What about the MIC (Enterobacter cloacae [13]) of the same molecule?
A: Its MIC is 0.032 µg/mL.

Q: And the MIC (Citrobacter freundii [14])?
A: Its MIC is 128 µg/mL (≈ 281 µM).

Q: What about the MIC (Klebsiella pneumoniae [15]) of the same molecule?
A: The MIC was 0.5 µg/mL (≈ 1.1 µM).

Q: And the MIC (Enterobacter cloacae [16])?
A: Its MIC is 256 µg/mL (≈ 562 µM).

Q: And the MIC (Enterobacter cloacae [17])?
A: The MIC was 8 µg/mL (≈ 17.6 µM).

Q: And the MIC (Klebsiella pneumoniae [18])?
A: Its MIC is 1 µg/mL.

Q: And the MIC (Escherichia coli [19])?
A: Its MIC is 16 µg/mL (≈ 35.1 µM).

Q: What about the MIC (Enterobacter cloacae [20]) of the same molecule?
A: The MIC was 1 µg/mL.

Q: And the MIC (Citrobacter freundii [21])?
A: Its MIC is 0.125 µg/mL (≈ 0.274 µM).

Q: And the MIC (Klebsiella pneumoniae [22])?
A: The MIC was 0.032 µg/mL.

Q: What about the MIC (Citrobacter freundii [23]) of the same molecule?
A: The MIC was 1 µg/mL (≈ 2.2 µM).

Q: Which MIC (Klebsiella pneumoniae [24]) does the source give for CCN1CCN(C(=O)N[C@@H](C(=O)N[C@@H]2C(=O)N3[C@@H]2SC(C)(C)[C@@H]3C(=O)O)c2ccccc2)C(=O)C1=O [PIPERACILLIN] here?
A: Its MIC is 16 µg/mL.

Q: And the MIC (Klebsiella pneumoniae [25])?
A: Its MIC is 2 µg/mL.

Q: And the MIC (Citrobacter freundii [26])?
A: Its MIC is 64 µg/mL.

Q: What about the MIC (Enterobacter cloacae [27]) of the same molecule?
A: Its MIC is 64 µg/mL.

Q: What about the MIC (Escherichia coli [28]) of the same molecule?
A: The MIC was 1 µg/mL.

Q: And the MIC (Enterobacter cloacae [29])?
A: Its MIC is 2 µg/mL.

Q: What about the MIC (Klebsiella pneumoniae [30]) of the same molecule?
A: The MIC was 2 µg/mL.

Q: And the MIC (Klebsiella pneumoniae [31])?
A: Its MIC is 2 µg/mL.

Q: And the MIC (Enterobacter cloacae [32])?
A: The MIC was 1 µg/mL.
